Assay [1] can be described thus: Displacement of [3H]AMPA from AMPA receptor in rat brain synaptosomal membranes after 30 mins by TopCount microplate scintillation counting method. The assay is classed as cell membranes.
The nature of assay [2]: Displacement of [3H]kainic acid from kainate receptor in rat brain synaptosomal membranes after 60 mins by TopCount microplate scintillation counting method. The assay is classed as cell membranes. On the technique in general: Loss of bound radioactivity is the signal in a displacement assay; it reports binding, not function.
The nature of assay [3]: Displacement of [3H]CGP39653 from NMDA receptor in rat brain synaptosomal membranes after 60 mins by TopCount microplate scintillation counting method. It is filed as cell membranes.
The target in assay [4] is T1, Glutamate receptor ionotropic, kainate 1 (Rattus norvegicus, UniProt P22756). The assay can be described thus: Displacement of [3H]NF608 from eGFP-fused recombinant rat full length GluK1 receptor expressed in HEK293T/17 cells by liquid scintillation counting method. The assay is classed as cell-based.
The target of assay [5] is T2, Glutamate receptor ionotropic, kainate 2 (Rattus norvegicus, UniProt P42260). The assay can be described thus: Displacement of [3H]kainic acid from eGFP-fused recombinant rat full length GluK2 receptor expressed in HEK293T/17 cells by liquid scintillation counting method. It is filed as cell-based.
In assay [6] the target is Glutamate receptor ionotropic, kainate 3 (Rattus norvegicus, UniProt P42264). The assay can be described thus: Displacement of [3H]kainic acid from eGFP-fused recombinant rat full length GluK3 receptor expressed in HEK293T/17 cells by liquid scintillation counting method. The assay is classed as cell-based.
The target in the next assay is Glutamate receptor 2 (Rattus norvegicus, UniProt P19491). The assay can be described thus: Displacement of (RS)-[3H]AMPA from eGFP-fused recombinant rat full length GluA2 receptor expressed in HEK293T/17 cells by liquid scintillation counting method. The assay is classed as cell-based.
The target of assay [7] is Excitatory amino acid transporter 2 (Homo sapiens, UniProt P43004). The assay can be described thus: Inhibition of human EAAT2 expressed in HEK293 cells assessed as reduction in [3H]-D-Asp uptake after 15 mins by TopCount scintillation counting method. It is filed as cell-based.
In assay [8] the target is T3, Excitatory amino acid transporter 3 (Homo sapiens, UniProt P43005).
T3 sequence (P43005 whole entry): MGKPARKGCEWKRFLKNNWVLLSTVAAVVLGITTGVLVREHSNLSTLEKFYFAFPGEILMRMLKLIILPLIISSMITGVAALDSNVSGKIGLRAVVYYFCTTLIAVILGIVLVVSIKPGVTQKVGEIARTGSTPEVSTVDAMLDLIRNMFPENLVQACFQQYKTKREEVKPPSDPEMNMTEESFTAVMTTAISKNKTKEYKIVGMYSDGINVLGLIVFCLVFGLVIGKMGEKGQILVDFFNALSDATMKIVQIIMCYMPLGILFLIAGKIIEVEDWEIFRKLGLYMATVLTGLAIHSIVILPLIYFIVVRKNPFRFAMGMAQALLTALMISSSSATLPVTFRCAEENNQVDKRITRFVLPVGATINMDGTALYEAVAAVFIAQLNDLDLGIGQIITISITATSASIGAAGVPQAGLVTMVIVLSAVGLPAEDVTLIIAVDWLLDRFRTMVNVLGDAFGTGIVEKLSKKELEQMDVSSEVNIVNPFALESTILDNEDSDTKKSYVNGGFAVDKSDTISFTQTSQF
Nature of the assay: Inhibition of human EAAT3 expressed in HEK293 cells assessed as reduction in [3H]-D-Asp uptake after 15 mins by TopCount scintillation counting method. The assay is classed as cell-based.

In assay [9] the target is Excitatory amino acid transporter 1 (Homo sapiens, UniProt P43003). Nature of the assay: Inhibition of human EAAT1 expressed in HEK293 cells assessed as reduction in [3H]-D-Asp uptake after 15 mins by TopCount scintillation counting method. It is filed as cell-based.
Assay [10] deals with T1, Glutamate receptor ionotropic, kainate 1. The assay can be described thus: Antagonist activity at recombinant rat full length GluK1 receptor expressed in HEK293T cells assessed as inhibition of glutamate induced increase in peak current at -100mV holding potential by patch-clamp method. It is filed as cell-based. In a few lines:
(§1)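 Rat GluK1-2a or GluK2a cDNA was transiently co-transfected with eGFP into HEK293T/17 cells by calcium phosphate, 24 h after low-density plating on poly-D-lysine. Recordings were made 36–48 h after transfection. Outside-out patches at −100 mV received fast piezo applications of 1 mM Glu (250 ms). Antagonist was added to control and agonist solutions (final 0.001–300 μM). Peak current was taken as % of control (mean ± SEM, 3–5 responses per concentration), and IC50 was fitted with a Hill equation.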
On the technique in general: In patch-clamp work, channel activity is measured electrically.

Assay [11] deals with T2, Glutamate receptor ionotropic, kainate 2. Nature of the assay: Antagonist activity at recombinant rat full length GluK2 receptor expressed in HEK293T cells assessed as inhibition of glutamate induced increase in peak current at -100mV holding potential by patch-clamp method. It is filed as cell-based. In a few lines: as §1
Assay [12] concerns the target T1, Glutamate receptor ionotropic, kainate 1. Nature of the assay: Displacement of [3H]-(2S,4R)-4-Methylglutamic acid from rat eGFP-fused GluK1 receptor LBD expressed in HEK293T/17 cells by liquid scintillation counting method. It is filed as cell-based.

As usually defined, the pKi is −log10 of the Ki, conventionally taken in molar units. By IC50 is commonly meant the concentration that inhibits the measured activity by half.

T2 sequence (P42260 whole entry, the tested form may be a part): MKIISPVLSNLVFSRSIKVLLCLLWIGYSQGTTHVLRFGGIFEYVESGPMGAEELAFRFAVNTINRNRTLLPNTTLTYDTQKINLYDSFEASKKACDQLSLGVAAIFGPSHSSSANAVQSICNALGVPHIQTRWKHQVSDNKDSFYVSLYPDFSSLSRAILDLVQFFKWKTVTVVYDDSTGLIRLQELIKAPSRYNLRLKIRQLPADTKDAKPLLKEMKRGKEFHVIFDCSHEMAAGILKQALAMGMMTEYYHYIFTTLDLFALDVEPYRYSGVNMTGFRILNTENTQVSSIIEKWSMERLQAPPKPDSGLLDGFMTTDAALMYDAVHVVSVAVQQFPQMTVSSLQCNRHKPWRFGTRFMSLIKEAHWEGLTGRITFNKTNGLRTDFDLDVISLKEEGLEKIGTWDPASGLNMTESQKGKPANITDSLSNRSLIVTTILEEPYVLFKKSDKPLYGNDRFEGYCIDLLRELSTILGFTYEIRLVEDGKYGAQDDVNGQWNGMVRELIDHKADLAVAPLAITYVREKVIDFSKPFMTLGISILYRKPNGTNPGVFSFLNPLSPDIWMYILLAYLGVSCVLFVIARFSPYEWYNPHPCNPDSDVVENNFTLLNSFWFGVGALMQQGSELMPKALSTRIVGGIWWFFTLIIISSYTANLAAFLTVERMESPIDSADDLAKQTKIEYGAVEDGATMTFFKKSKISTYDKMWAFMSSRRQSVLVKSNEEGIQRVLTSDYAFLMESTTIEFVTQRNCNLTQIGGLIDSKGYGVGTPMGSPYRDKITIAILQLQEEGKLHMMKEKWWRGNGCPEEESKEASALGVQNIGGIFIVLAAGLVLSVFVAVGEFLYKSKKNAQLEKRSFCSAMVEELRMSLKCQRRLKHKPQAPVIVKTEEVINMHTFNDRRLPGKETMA
Sequence of Glutamate receptor 2 (P19491 whole entry, the tested form may be a part): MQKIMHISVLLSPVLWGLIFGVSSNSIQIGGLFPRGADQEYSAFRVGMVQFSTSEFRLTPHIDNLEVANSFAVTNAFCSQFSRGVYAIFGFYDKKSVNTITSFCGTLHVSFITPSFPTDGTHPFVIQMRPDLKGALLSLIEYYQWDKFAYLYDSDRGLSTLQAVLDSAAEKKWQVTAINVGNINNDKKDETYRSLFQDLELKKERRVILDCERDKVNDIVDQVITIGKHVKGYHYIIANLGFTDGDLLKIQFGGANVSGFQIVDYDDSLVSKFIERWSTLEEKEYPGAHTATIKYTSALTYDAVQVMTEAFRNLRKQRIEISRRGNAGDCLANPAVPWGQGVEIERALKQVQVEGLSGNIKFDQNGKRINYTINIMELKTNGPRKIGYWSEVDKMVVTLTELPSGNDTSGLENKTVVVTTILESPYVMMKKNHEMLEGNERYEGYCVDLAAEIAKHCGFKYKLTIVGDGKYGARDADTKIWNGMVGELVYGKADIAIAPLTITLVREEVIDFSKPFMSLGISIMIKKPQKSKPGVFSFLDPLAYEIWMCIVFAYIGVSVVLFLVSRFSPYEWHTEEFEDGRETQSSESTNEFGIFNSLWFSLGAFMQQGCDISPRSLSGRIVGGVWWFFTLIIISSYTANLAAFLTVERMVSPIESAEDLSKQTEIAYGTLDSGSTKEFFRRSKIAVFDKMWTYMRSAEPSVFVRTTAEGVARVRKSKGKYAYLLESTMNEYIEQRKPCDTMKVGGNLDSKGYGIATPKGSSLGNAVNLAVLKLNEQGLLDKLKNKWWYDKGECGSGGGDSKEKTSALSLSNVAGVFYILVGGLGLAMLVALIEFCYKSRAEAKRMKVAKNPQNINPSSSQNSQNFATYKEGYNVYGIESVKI
Sequence of Excitatory amino acid transporter 1 (P43003 whole entry): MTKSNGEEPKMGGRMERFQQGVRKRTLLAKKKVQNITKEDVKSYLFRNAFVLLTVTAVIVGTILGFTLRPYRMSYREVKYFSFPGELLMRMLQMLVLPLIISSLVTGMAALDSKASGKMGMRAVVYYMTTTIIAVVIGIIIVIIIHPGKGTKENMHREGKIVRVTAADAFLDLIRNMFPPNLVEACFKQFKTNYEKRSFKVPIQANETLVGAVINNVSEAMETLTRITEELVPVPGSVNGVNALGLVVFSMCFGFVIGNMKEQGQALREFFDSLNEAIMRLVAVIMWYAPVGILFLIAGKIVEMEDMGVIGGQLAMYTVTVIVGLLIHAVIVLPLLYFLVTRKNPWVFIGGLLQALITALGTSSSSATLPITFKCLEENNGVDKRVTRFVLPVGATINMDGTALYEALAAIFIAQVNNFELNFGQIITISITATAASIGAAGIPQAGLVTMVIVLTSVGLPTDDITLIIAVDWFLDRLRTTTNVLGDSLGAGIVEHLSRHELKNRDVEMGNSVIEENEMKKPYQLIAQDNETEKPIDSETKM
Sequence of Glutamate receptor ionotropic, kainate 3 (P42264 whole entry, the tested form may be a part): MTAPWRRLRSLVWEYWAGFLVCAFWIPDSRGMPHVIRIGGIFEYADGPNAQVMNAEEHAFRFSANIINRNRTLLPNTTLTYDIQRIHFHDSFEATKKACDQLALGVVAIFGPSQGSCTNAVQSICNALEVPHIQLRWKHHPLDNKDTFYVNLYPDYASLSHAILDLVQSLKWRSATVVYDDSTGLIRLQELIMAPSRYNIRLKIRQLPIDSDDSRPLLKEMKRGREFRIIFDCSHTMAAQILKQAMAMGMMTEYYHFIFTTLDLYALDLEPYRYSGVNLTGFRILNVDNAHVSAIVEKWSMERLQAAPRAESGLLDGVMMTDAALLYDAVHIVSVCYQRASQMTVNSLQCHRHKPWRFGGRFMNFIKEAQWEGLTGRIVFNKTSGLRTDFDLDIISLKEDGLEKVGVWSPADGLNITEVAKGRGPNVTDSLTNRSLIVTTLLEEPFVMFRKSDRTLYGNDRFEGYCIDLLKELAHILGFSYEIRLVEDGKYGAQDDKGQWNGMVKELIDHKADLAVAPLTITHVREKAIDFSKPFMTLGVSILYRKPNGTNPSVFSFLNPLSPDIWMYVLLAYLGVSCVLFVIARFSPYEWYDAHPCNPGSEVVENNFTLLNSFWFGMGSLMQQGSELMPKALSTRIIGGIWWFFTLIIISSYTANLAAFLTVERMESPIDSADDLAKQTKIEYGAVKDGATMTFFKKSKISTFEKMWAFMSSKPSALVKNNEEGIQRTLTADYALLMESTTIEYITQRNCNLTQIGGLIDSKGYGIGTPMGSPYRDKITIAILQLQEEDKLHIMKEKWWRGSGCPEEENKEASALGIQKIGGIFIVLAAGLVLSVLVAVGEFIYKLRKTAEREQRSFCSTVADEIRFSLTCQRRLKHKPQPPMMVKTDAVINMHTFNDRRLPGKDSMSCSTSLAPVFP
T1 sequence (P22756 whole entry, the tested form may be a part): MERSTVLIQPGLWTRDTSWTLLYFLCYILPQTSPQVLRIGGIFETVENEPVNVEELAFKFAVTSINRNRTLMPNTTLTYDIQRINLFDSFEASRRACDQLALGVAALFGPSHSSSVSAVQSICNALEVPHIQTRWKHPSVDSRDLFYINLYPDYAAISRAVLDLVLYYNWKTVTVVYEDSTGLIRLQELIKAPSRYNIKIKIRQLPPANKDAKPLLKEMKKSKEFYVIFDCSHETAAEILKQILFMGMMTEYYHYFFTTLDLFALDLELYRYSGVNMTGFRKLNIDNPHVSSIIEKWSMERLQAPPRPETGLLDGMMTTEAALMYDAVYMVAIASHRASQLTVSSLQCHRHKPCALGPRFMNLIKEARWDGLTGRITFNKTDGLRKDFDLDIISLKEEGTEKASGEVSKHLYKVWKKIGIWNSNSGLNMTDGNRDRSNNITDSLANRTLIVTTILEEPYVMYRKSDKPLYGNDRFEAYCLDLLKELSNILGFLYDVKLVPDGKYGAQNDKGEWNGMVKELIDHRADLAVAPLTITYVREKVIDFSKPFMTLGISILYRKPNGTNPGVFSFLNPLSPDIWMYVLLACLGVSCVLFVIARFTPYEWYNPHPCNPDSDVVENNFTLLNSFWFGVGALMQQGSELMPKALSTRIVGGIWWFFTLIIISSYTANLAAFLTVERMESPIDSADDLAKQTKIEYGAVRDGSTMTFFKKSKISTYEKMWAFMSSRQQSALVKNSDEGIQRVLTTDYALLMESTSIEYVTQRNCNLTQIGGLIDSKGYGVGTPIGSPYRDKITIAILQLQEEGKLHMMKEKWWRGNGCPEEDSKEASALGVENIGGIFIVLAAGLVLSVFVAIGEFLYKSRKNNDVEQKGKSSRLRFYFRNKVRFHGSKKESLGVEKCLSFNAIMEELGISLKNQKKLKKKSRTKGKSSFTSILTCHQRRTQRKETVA
Sequence of Excitatory amino acid transporter 2 (P43004 whole entry): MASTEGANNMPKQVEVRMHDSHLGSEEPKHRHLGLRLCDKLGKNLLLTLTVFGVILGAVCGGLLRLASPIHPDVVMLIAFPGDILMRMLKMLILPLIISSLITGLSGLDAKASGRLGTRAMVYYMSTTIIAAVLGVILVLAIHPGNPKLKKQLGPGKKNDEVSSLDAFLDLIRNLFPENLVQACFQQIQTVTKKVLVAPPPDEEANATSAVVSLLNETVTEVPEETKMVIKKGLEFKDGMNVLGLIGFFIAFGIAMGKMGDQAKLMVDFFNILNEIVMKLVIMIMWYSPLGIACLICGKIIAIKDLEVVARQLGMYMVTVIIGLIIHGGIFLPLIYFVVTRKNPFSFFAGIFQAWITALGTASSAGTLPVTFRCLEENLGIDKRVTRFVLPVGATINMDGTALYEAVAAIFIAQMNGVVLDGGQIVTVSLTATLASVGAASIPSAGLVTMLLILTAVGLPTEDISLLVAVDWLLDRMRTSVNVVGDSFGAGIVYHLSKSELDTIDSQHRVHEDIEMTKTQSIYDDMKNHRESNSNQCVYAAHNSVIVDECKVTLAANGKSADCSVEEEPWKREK

For the molecule `O=C(O)c1cccc(S[C@H]2CN[C@H](C(=O)O)C2)c1`, the Ki in assay [1] was above 100 µM; in [2], above 100 µM; in assay [3], 78 µM; in assay [4] (read-out: Ki), above 100 µM; in assay [5], above 100 µM; in assay [6] (read-out: Ki), above 100 µM. Further, the pKi in assay [3] is on record as 4.11.
In the case of `Cc1cccc(C(=O)O)c1O[C@H]1CN[C@H](C(=O)O)C1`, the Ki in [1] was above 100 µM; in assay [2] it was above 100 µM; in [3], above 100 µM; in assay [4] (read-out: Ki) it was 5.4 µM; in assay [5] it was above 1000 µM; in assay [6] (read-out: Ki), above 100 µM. Also, at Glutamate receptor 2, the Ki was above 100 µM.
As to `O=C(O)c1ccc(O[C@@H]2CN[C@H](C(=O)O)C2)cc1`, the Ki in assay [1], in [2], in assay [3], in assay [4] (read-out: Ki), in assay [5] and in assay [6] (read-out: Ki) was above 100 µM each time.
As for `O=C(O)c1c(O[C@H]2CN[C@H](C(=O)O)C2)ccc2ccccc12`, the Ki in assay [1] is above 100 µM; in assay [2], above 100 µM; in assay [3] it was above 100 µM; in [4] (read-out: Ki), 4.5 µM; in assay [5], above 100 µM; in [6] (read-out: Ki) it was 137 µM. In addition, the Ki in assay [6] (read-out: pKi (converted)) is 132 µM; at Glutamate receptor 2, above 100 µM.
Take `Cl.O=C(O)c1cccc(C[C@H]2CN[C@H](C(=O)O)C2)c1`: the Ki was above 100 µM in assay [1]; above 100 µM in [2]; 69 µM in assay [3]; above 100 µM in assay [4] (read-out: Ki); above 100 µM in assay [5]; above 100 µM in [6] (read-out: Ki). The same molecule yielded a negative logarithm of the Ki (pKi) in assay [3] of 4.18.
Turning to `O=C(O)Cc1cccc(O[C@H]2CN[C@H](C(=O)O)C2)c1`, the Ki in [1], in assay [2], in [3], in assay [4] (read-out: Ki), in assay [5] and in assay [6] (read-out: Ki) was above 100 µM in each case. Further, the Ki on Glutamate receptor 2 is above 100 µM.
For the molecule `O=C(O)c1cccc(O[C@H]2CN[C@H](C(=O)O)C2)c1`, the IC50 in assay [7], in [8] and in assay [9] was above 1000 µM in each case. Also, the Ki is above 100 µM in assay [1]; above 100 µM in assay [2]; above 100 µM in [3]; 36 µM in [4] (read-out: Ki); 33.1 µM in [4] (read-out: pKi (converted)); above 100 µM in [5]. Moreover, in assay [6] (read-out: Ki), the Ki is above 1000 µM.
On to `O=C(O)c1ccccc1S[C@H]1CN[C@H](C(=O)O)C1`, for which the Ki was above 100 µM in [1]; above 100 µM in assay [2]; 19 µM in [3]; 8.4 µM in assay [4] (read-out: Ki); above 100 µM in [5]; 22 µM in assay [6] (read-out: Ki). The molecule further displayed a pKi in [3] of 4.73.
For `O=C(O)c1cccc(O[C@@H]2CN[C@H](C(=O)O)C2)c1`, the Ki in [1], in assay [2], in assay [3], in assay [4] (read-out: Ki), in assay [5] and in assay [6] (read-out: Ki) was above 100 µM throughout.
Regarding `O=C(O)c1cccc(S[C@@H]2CN[C@H](C(=O)O)C2)c1`, the Ki in assay [1], in assay [2], in assay [3], in [4] (read-out: Ki), in assay [5] and in assay [6] (read-out: Ki) was above 100 µM in each case.
As to `O=C(O)c1ccc(O[C@H]2CN[C@H](C(=O)O)C2)c(C(=O)O)c1`, the Ki was above 100 µM in [1]; above 100 µM in assay [2]; above 100 µM in assay [3]; 100 µM in assay [4] (read-out: Ki); above 1000 µM in assay [5]; above 100 µM in assay [6] (read-out: Ki). The Ki on Glutamate receptor 2 is above 100 µM.
In the case of `O=C(O)c1ccccc1O[C@H]1CN[C@H](C(=O)O)C1`, the half-inhibitory concentration (IC50) in assay [7] is above 1000 µM; in assay [8], above 1000 µM; in [9] it was above 1000 µM; in assay [10], 5.7 µM; in [11] it was above 100 µM. Besides, the Ki was above 100 µM in assay [1]; above 100 µM in assay [2]; above 100 µM in assay [3]; 4 µM in [4] (read-out: Ki); above 100 µM in assay [5]; above 100 µM in assay [6] (read-out: Ki). Further, the Ki in assay [12] was 2.27 µM.
Consider `O=C(O)c1cc2ccccc2cc1O[C@H]1CN[C@H](C(=O)O)C1`, for which the Ki was above 100 µM in assay [1]; above 100 µM in assay [2]; above 100 µM in [3]; 3.5 µM in assay [4] (read-out: Ki); above 1000 µM in assay [5]; above 100 µM in [6] (read-out: Ki). Moreover, on Glutamate receptor 2, the Ki is above 100 µM.
Turning to `CC(=O)c1ccc(O[C@H]2CN[C@H](C(=O)O)C2)c(C(=O)O)c1`, the Ki in [1] is above 100 µM; in [2] it was above 100 µM; in [3], above 100 µM; in [4] (read-out: Ki) it was 4.7 µM; in assay [5] it was above 100 µM; in assay [6] (read-out: Ki), 30 µM. The Ki on Glutamate receptor 2 is above 100 µM.
With `O=C(O)c1ccccc1S[C@@H]1CN[C@H](C(=O)O)C1`, the Ki in assay [1], in assay [2], in assay [3], in assay [4] (read-out: Ki), in [5] and in [6] (read-out: Ki) was above 100 µM throughout.
Take `O=C(O)c1ccc2ccccc2c1O[C@H]1CN[C@H](C(=O)O)C1`: the Ki in [1], in assay [2], in assay [3], in assay [4] (read-out: Ki), in [5] and in [6] (read-out: Ki) was above 100 µM in each case. Besides, the Ki at Glutamate receptor 2 is above 100 µM.
Turning to `O=C(O)Cc1ccccc1O[C@H]1CN[C@H](C(=O)O)C1`, the Ki in assay [1] is above 100 µM; in assay [2], above 100 µM; in [3], above 100 µM; in [4] (read-out: Ki), 24 µM; in assay [5], above 1000 µM; in assay [6] (read-out: Ki), above 100 µM. For the same molecule, at Glutamate receptor 2, the Ki is above 100 µM.
For `Cl.O=C(O)c1ccc(O[C@H]2CN[C@H](C(=O)O)C2)cc1`, the IC50 in assay [7], in assay [8] and in [9] was above 1000 µM in each case. The Ki in assay [1] was above 100 µM; in assay [2], above 100 µM; in [3], 81 µM; in assay [4] (read-out: Ki), above 100 µM; in assay [5] it was above 100 µM; in [6] (read-out: Ki) it was above 100 µM. Moreover, in [3], the negative-log Ki (pKi) is 4.11.
On to `O=C(O)c1ccccc1O[C@@H]1CN[C@H](C(=O)O)C1`, for which the half-inhibitory concentration (IC50) in assay [7], in assay [8] and in [9] was above 1000 µM each time. The Ki in [1], in assay [2], in assay [3], in assay [4] (read-out: Ki), in assay [5] and in assay [6] (read-out: Ki) was above 100 µM each time.
As to `Cc1ccc(O[C@H]2CN[C@H](C(=O)O)C2)c(C(=O)O)c1`, the Ki was above 100 µM in [1]; above 100 µM in assay [2]; above 100 µM in assay [3]; 24 µM in [4] (read-out: Ki); above 100 µM in assay [5]; above 100 µM in assay [6] (read-out: Ki). Moreover, the Ki on Glutamate receptor 2 was above 100 µM.

The values are drawn from ChEMBL document CHEMBL4000194, “Design and Synthesis of a Series of l-trans-4-Substituted Prolines as Selective Antagonists for the Ionotropic Glutamate Receptors Including Functional and X-ray Crystallographic Studies of New Subtype Selective Kainic Acid Receptor Subtype 1 (GluK1) Antagonist …” (J Med Chem, 2017).
